Measurements reported in publication PMC3417419 (British Journal of Pharmacology, 2012).
Like-named read-outs stand apart in the source and are kept apart here.

Tests used:
[1] = target: GluN1/GluN2A NMDA receptors (Rattus norvegicus, UniProt P35439+Q00959); assay: Two-electrode voltage-clamp; assay type: cell-based; conditions: for mean dose ratio (r): two-point glycine curves
[2] = target: GluN1/GluN2B NMDA receptors (Rattus norvegicus, UniProt P35439+Q00960); assay: Two-electrode voltage-clamp; assay type: cell-based; conditions: for antagonism of glutamate/glycine-evoked responses: TCN 213 10 µM
rat cortical neurones = assay: NMDA-induced excitotoxicity assay in cortical cultures; assay type: cell-based; conditions: NMDA 40 µM + glycine […], 1 h, DIV 7–10, assessed at 24 h
In short: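 Cortical neurones from E21 Sprague–Dawley rat embryos, grown in Neurobasal-A with B27, 1% rat serum and glutamine; AraC added at DIV 4. Before the assay, cultures moved to glycine-free non-trophic medium (10% MEM in HEPES salt-glucose medium). […] After 24 h, DAPI-stained pyknotic nuclei counted as percentage of total nuclei.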

[3] = target: GluN1/GluN2A and GluN1/GluN2D NMDA receptors; conditions: ref Chen et al., 2008; cited from earlier work
[4] = system: GluN2A- and GluN2B-containing NMDA receptors; conditions: cited from earlier work
native NMDA receptors = assay: Whole-cell NMDA-evoked currents in cultured rat cortical neurones; assay type: cell-based; conditions: for block of NMDA receptor-mediated currents, subset with greatest ifenprodil block: n= 7 cells
GluN1 subunit = conditions: ref Bettini et al. (2010); cited from earlier work
[5] = system: GluN1/GluN2B NMDA receptors; conditions: non-competitive antagonist, block 'at most'; no reference given; cited from earlier work
[6] = TCN 213 30 µM, NMDA 50 µM + glycine 3 µM

GluN1/GluN2A NMDA receptors, sequence (Q00959 23-1464, other chains not shown): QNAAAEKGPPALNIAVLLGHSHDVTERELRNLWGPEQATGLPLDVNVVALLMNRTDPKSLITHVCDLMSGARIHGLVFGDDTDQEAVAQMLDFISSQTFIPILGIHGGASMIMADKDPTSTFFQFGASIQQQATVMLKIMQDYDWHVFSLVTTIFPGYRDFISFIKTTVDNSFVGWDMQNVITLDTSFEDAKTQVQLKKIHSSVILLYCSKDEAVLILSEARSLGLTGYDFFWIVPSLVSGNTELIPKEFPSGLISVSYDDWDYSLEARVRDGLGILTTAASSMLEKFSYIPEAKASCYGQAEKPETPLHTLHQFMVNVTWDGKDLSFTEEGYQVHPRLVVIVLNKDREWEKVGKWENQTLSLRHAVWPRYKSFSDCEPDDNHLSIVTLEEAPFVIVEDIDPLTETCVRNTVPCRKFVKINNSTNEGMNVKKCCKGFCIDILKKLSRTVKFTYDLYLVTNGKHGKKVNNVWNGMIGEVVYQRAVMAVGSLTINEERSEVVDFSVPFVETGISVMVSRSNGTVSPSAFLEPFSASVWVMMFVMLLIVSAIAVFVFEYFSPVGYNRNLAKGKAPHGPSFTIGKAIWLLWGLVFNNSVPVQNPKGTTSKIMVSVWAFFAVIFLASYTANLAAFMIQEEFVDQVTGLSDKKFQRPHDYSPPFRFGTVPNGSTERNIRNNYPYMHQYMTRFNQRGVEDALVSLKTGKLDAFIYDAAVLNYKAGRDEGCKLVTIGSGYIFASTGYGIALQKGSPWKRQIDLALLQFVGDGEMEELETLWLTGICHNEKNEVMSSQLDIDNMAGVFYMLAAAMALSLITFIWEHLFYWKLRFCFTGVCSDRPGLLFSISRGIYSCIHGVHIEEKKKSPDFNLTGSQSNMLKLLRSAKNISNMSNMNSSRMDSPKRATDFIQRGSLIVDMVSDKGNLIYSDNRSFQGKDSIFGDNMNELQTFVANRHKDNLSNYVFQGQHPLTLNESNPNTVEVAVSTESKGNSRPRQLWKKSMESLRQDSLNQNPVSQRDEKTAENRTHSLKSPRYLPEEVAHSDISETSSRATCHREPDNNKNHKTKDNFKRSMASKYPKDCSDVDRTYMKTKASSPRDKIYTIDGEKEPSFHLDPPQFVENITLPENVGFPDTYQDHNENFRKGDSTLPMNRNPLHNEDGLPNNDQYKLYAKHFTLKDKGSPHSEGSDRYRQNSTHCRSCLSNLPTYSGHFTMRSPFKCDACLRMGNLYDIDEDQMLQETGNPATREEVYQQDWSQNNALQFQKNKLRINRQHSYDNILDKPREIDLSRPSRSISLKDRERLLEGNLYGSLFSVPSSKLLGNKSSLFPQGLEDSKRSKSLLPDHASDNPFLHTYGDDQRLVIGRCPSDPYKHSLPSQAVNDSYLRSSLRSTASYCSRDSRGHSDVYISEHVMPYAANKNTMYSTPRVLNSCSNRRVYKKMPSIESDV
GluN1/GluN2B NMDA receptors (Rattus norvegicus, UniProt P35439+Q00960), sequence (Q00960 27-1482, other chains not shown): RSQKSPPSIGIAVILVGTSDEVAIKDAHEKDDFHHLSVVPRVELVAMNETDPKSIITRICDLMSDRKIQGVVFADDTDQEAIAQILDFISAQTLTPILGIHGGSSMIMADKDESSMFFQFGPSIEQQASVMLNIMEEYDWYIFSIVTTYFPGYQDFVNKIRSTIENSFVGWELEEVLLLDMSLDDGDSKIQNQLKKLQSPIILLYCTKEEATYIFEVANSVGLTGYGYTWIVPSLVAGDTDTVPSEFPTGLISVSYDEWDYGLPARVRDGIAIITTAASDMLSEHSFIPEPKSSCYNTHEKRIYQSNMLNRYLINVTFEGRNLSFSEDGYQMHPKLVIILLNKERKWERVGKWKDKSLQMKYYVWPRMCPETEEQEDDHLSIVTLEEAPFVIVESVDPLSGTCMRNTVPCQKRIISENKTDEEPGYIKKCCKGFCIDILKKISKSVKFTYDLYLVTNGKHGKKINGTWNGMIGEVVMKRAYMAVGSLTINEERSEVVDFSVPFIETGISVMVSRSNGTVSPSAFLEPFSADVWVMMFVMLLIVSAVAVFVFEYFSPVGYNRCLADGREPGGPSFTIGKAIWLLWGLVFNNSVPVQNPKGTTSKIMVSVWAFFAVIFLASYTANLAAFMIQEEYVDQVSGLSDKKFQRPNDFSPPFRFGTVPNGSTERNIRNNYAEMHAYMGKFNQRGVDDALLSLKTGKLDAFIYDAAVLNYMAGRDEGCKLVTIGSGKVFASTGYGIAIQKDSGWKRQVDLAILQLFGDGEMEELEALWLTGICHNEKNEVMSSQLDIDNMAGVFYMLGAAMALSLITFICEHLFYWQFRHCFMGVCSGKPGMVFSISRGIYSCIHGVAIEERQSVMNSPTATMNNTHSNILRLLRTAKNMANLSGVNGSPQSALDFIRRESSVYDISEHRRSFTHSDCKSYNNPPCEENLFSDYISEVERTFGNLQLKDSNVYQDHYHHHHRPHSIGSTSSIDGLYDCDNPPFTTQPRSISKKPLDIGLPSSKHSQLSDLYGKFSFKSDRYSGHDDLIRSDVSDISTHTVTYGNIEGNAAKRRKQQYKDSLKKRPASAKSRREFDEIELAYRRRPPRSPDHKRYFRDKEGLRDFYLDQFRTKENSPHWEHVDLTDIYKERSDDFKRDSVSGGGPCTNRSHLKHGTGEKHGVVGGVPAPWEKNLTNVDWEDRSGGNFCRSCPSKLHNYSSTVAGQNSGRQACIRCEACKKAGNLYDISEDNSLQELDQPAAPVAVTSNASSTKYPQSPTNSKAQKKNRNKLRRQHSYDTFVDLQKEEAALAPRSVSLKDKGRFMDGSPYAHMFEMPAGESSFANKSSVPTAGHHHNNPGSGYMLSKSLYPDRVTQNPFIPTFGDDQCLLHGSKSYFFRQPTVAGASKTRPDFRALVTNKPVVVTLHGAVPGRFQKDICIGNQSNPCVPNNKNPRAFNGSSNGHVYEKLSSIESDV

Compound: O=C(O)c1cc(=O)c2c(Cl)cc(Cl)cc2[nH]1 [5,7 DCKA, 5,7 dichlorokynurenic acid]
- IC50 ([1]; read-out: Antagonist IC50, [gly]= 0.1 EC50 ([…] glycine) + 100 µM glutamate): 130 ± 10 nM
- IC50 ([1]; read-out: Antagonist IC50, [gly]= 10 EC50 (15 µM glycine) + 100 µM glutamate): 4100 ± 300 nM
- IC50 ([1]; read-out: Antagonist IC50, [gly]= EC50 ([…] glycine) + 100 µM glutamate): 420 ± 30 nM
- IC50 ([2]; read-out: Antagonist IC50): 74 ± 10 nM
- IC50 ([2]; read-out: Antagonist IC50, [gly]= 10 EC50): 4100 ± 400 nM
- IC50 ([2]; read-out: Antagonist IC50, [gly]= EC50): 490 ± 10 nM
- NMDA-induced cell death (pyknotic nuclei) versus NMDA alone (rat cortical neurones; 5,7 DCKA 10 µM): reduced significantly
- KB values at GluN1/GluN2A versus GluN1/GluN2D (Schild analysis) [3]: indistinguishable

Compound: [N-]=[N+]=Nc1ccc(CC(=O)NC2CC(C(=O)O)Nc3cc(Cl)cc(Cl)c32)cc1 (centres unmarked) [CGP-61594]
- potency at GluN1/GluN2B compared with GluN1/GluN2A NMDA receptors ([4]; more potent at GluN1/GluN2B, ref Honer et al., 1998): 10 fold

Compound: O=C(Nc1ccccc1)N[C@@H]1C[C@@H](C(=O)O)Nc2cc(Cl)cc(Cl)c21 [L-689 560]
- selectivity for GluN2A- over GluN2B-containing NMDA receptors ([4]; ref Hess et al., 1996): 5 fold

Compound: O=C(CSc1nnc(NCc2ccccc2)s1)NCC1CCCCC1 [TCN 213, N-(cyclohexylmethyl)-2-({5-[(phenylmethyl)amino]-1,3,4-thiadiazol-2-yl}thio)acetamide]
- mean dose ratio (r) ([1]; 10 µM TCN 213, glutamate 100 µM): 5.20 ± 0.79
- mean dose ratio (r) ([1]; 30 µM TCN 213, glutamate 100 µM): 17.22 ± 1.69
- Schild plot slope, 'free' fit ([1]; 95% confidence interval 0.94–1.31): 1.13
- IC50 ([1]; Antagonist IC50, [gly]= 0.1 EC50 ([…] glycine) + 100 µM glutamate): 550 ± 50 nM
- IC50 ([1]; Antagonist IC50, [gly]= 10 EC50 (15 µM glycine) + 100 µM glutamate): 40000 ± 3500 nM
- IC50 ([1]; Antagonist IC50, [gly]= EC50 ([…] glycine) + 100 µM glutamate): 3500 ± 50 nM
- block of glutamate/glycine-evoked current ([1]; TCN 213 10 µM, glutamate 100 µM, glycine 150 nM (0.1 × EC50)): Almost complete block
- block of glutamate/glycine-evoked current ([1]; TCN 213 10 µM, glutamate 100 µM, glycine 15 µM (10 × EC50)): substantially less block
- dependence of antagonism on glutamate concentration ([1]; TCN 213 10 µM, glycine 50 µM, glutamate 0.1, 1, 10 × EC50): not dependent on the glutamate concentration
- expected block of current for a purely GluN2A-containing population ([1]; TCN 213 10 µM, glycine […], read from Figure 2A): around 75%
- mean block of NMDA-evoked current [1, 6]: 78 ± 4%
- reduction in amplitude of current response, example trace ([1]; TCN 213 30 µM, NMDA 50 µM + glycine 3 µM, single oocyte): approximately 75%
- selectivity GluN1/GluN2A over GluN1/GluN2B ([1]; from IC50 values at glycine = EC50): around 100 fold
- surmountability of antagonism by increasing glycine ([1]; glutamate 100 µM, glycine 50 µM and above): surmountable
- concentration predicted to block fully the response ([1]; glycine 10 times EC50, extrapolation of Figure 2A): around 1 mM
- IC50 [2]: > 300000 nM
- antagonism of glutamate/glycine-evoked responses ([2]; 50 µM glycine, three glutamate concentrations): no antagonism
- antagonism of glutamate/glycine-evoked responses ([2]; glycine low (0.1 × EC50)): only modestly antagonized
- mean block of NMDA-evoked current [2, 6]: 2 ± 0.5%
- inhibition of currents ([2]; TCN 213 30 µM, glycine 1 and 10 times EC50): negligible inhibition
- average inhibition of NMDA receptor-mediated currents (native NMDA receptors; TCN 213 10 µM, DIV 7–10, NMDA 50 µM + glycine […], −70 mV): 2 ± 3%
- block of NMDA receptor-mediated currents, subset with greatest ifenprodil block (native NMDA receptors; TCN 213 10 µM, DIV 7–10): 4 ± 2%
- displacement of the GluN1 ligand MDL 105 519 (GluN1 subunit): failed to displace

Compound: CC(C(O)c1ccc(O)cc1)N1CCC(Cc2ccccc2)CC1 (centres unmarked) [ifenprodil]
- reduction of NMDA + glycine evoked current, example cell (native NMDA receptors; ifenprodil 3 µM, 7 DIV pyramidal cell, NMDA 50 µM + glycine […]): around 75%
- average block of NMDA receptor-mediated currents (native NMDA receptors; ifenprodil 3 µM, DIV 7–10, NMDA 50 µM + glycine […], −70 mV): 72 ± 2%
- block of NMDA receptor-mediated currents, subset with greatest ifenprodil block (native NMDA receptors; ifenprodil 3 µM, DIV 7–10): 78 ± 1%
- NMDA-induced cell death (pyknotic nuclei) versus NMDA alone (rat cortical neurones; ifenprodil 3 µM): reduced significantly
- maximal block of current [5]: 75–80%
